For assay [1], the system named is Spodoptera littoralis. Kind of assay: Phagostimulant activity against sixth stadium larvae of Spodoptera littoralis assessed as antifeedant index at 100 ppm after 16 hrs. In kind it is functional. In a few lines:
(§1)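 Choice test: sixth-stadium larvae were starved 4 h and each placed in a Petri dish with two sucrose-treated glass-fiber disks (100 μL 0.05 M, 2.1 cm), one a control and one carrying compound at 100 ppm. Disks were reweighed, and index = [(C−T)/(C+T)]×100 from weights eaten. Negative values mean phagostimulation. 10 replications; Wilcoxon signed-ranks test, P<0.05.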

Assay [2] has as its system Spodoptera littoralis. Briefly: Antifeedant activity against sixth stadium larvae of Spodoptera littoralis assessed as antifeedant index at 100 ppm after 16 hrs. In kind it is functional. The procedure, abridged: as §1
The test system of assay [3] is Spodoptera littoralis. Kind of assay: Antifeedant activity against sixth stadium larvae of Spodoptera littoralis after 16 hrs. Format: functional, organism-based. In a few lines:
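No-choice feeding test: glass-fiber disks (2.1 cm) made palatable with 100 μL 0.05 M sucrose, then treated with 100 μL of test solution at 1, 10, 100 or 1000 ppm and offered to S. littoralis larvae. Ended at 16 h, when 50% of control disks were consumed. Disks were reweighed, and EC50 for 50% reduction in feeding was estimated relative to the sucrose control. 10 replications per concentration.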

On to `CC(=O)OCC[C@H](CC[C@@]1(C)[C@H](C)[C@@H](OC(C)=O)[C@H](OC(C)=O)[C@]23[C@@H]1C[C@H](C[C@]21CO1)O[C@@H]3O)COC(C)=O`, for which the Activity in the assay with Spodoptera littoralis [1] is on record as -38.8%. Same read-out and setting: the same measure for `CC(=O)OCC[C@H](CC[C@@]1(C)[C@H](C)[C@@H](OC(C)=O)[C@H](OC(C)=O)[C@]23C(=O)O[C@H](C[C@H]12)C[C@]31CO1)COC(C)=O`: -27.4%; for `C/C=C(\C)C(=O)O[C@H]1O[C@@H]2C[C@@H]3[C@@](C)(CC[C@@H](CCOC(C)=O)COC(C)=O)[C@H](C)[C@@H](OC(C)=O)[C@H](OC(C)=O)[C@]13[C@@]1(CO1)C2`: -0.4%. `CC(=O)O[C@@H]1C[C@@H]2[C@@](C)(CC[C@H]3CCOC3=O)[C@H](C)[C@@H](OC(C)=O)[C@H](OC(C)=O)[C@@]2(C=O)[C@@]2(CO2)C1`: the Activity in the assay with Spodoptera littoralis [2] turned out to be 17.2%. Consider `CO[C@H]1O[C@@H]2C[C@@H]3[C@@](C)(CC[C@H]4CCOC4=O)[C@H](C)[C@@H](OC(C)=O)[C@H](OC(C)=O)[C@]13[C@@]1(CO1)C2`, for which, in the assay on Spodoptera littoralis [1], the Activity is recorded as -29.5%. As to `CC(=O)O[C@@H]1[C@@H](C)[C@](C)(CC[C@H]2CCOC2=O)[C@H]2C[C@@H]3C[C@]4(CO4)[C@]2([C@@H](O)O3)[C@H]1O`, the EC50 with Spodoptera littoralis [3] is 51 ppm. In addition, in the assay on Spodoptera littoralis [2], the Activity was found to be 67%. The matching figures for `CC(=O)O[C@H]1C(=O)[C@@H](C)[C@](C)(CC[C@H]2CCOC2=O)[C@H]2C[C@@H]3C[C@]4(CO4)[C@@]21C(=O)O3`: more than 1000 ppm and 44.1%. The matching figures for `CC(=O)O[C@@H]1[C@@H](C)[C@](C)(CC[C@H]2CCOC2=O)[C@H]2C[C@@H]3C[C@]4(CO4)[C@]2([C@@H](OC(=O)C(C)C)O3)[C@H]1O`: more than 1000 ppm and 37.5%.

The compound `C/C=C(\C)C(=O)O[C@H]1O[C@@H]2C[C@@H]3[C@@](C)(CC[C@H]4CCOC4=O)[C@H](C)C(=O)[C@H](OC(C)=O)[C@]13[C@@]1(CO1)C2` had an EC50 in the assay on Spodoptera littoralis [3] of 350 ppm. In the assay on Spodoptera littoralis [2], the Activity is reported as 36.5%. With `CC(=O)O[C@@H]1[C@@H](C)[C@](C)(CC[C@H]2CCOC2=O)[C@H]2C[C@@H](OC(=O)C(C)C)C[C@]3(CO3)[C@]2(C=O)[C@H]1OC(C)=O`, the Activity with Spodoptera littoralis [1] is listed as -10%. For the compound `C/C=C(\C)C(=O)O[C@H]1O[C@@H]2C[C@@H]3[C@@](C)(CC[C@H](CO)CCO)[C@H](C)[C@@H](OC(C)=O)[C@H](OC(C)=O)[C@]13[C@@]1(CO1)C2`, the Activity in the assay on Spodoptera littoralis [2] amounted to 18.8%.

Consider `C/C=C(\C)C(=O)O[C@H]1O[C@@H]2C[C@@H]3[C@@](C)(CC[C@H]4CCOC4=O)[C@H](C)[C@@H](O)[C@H](OC(C)=O)[C@]13[C@@]1(CO1)C2`, for which, in the assay with Spodoptera littoralis [3], the EC50 was more than 1000 ppm. For the same compound, in the assay on Spodoptera littoralis [2], the Activity is on record as 29.3%.

In the assay on Spodoptera littoralis [3], `C/C=C(\C)C(=O)O[C@H]1O[C@@H]2C[C@@H]3[C@@](C)(CC[C@H]4CCOC4=O)[C@H](C)[C@@H](OC(C)=O)[C@H](O)[C@]13[C@@]1(CO1)C2` displayed an EC50 of more than 1000 ppm. The Activity with Spodoptera littoralis [2] is given as 18.6%. In the assay on Spodoptera littoralis [3], `CC(=O)O[C@@H]1[C@@H](C)[C@](C)(CC[C@H]2CCOC2=O)[C@H]2C[C@@H]3C[C@]4(CO4)[C@]2([C@@H](O)O3)[C@H]1OC(C)=O` yielded an EC50 of more than 1000 ppm. The Activity with Spodoptera littoralis [2] was found to be 34%. Take `CC(=O)OC1O[C@@H]2C[C@@H]3[C@@](C)([C@@H]4C[C@H]5C=CO[C@H]5O4)[C@H](C)C[C@H](OC(C)=O)[C@]13[C@@]1(CO1)C2` (some centres not stated) [JODRELLIN A]: in the assay on Spodoptera littoralis [2], the Activity stood at 92%. The same measure, in the same setting: the same measure for `CC(=O)O[C@H]1C[C@@H](C)[C@](C)([C@@H]2C[C@H]3C=CO[C@H]3O2)[C@H]2C[C@@H]3C[C@]4(CO4)[C@]12C(OC(=O)C(C)C)O3` (some centres not stated) [JODRELLIN B]: 100%.

`C/C=C(\C)C(=O)O[C@H]1C[C@H](C)[C@](C)([C@@H](O)CC2=CC(=O)OC2)[C@H]2CCC[C@]3(CO3)[C@]12COC(C)=O` [SCUTALPIN C] displayed an EC50 with Spodoptera littoralis [3] of less than 1 ppm. Further, the Activity with Spodoptera littoralis [2] was determined as 96.8%.

Take `C/C=C(\C)C(=O)O[C@H]1O[C@@H]2C[C@@H]3[C@@](C)(CC[C@H]4CCO[C@H]4O)[C@H](C)[C@@H](O)[C@H](OC(C)=O)[C@]13[C@@]1(CO1)C2` [SCUTEGALIN B]: the Activity in the assay on Spodoptera littoralis [1] is listed as -27%. This compound gave an EC50 with Spodoptera littoralis [3] of 870 ppm.

For the origin of these results see ChEMBL document CHEMBL1141826, “From a phagostimulant natural product to semisynthetic antifeedants against Spodoptera littoralis larvae: chemical transformations of the neoclerodane diterpenoid scutegalin B” (J Nat Prod, 1999).
